The results in this text go back to ChEMBL document CHEMBL4680229, “Design, synthesis and bioactivity study of N-salicyloyl tryptamine derivatives as multifunctional agents for the treatment of neuroinflammation” (Eur J Med Chem, 2020).

Active and inactive are the calls of the source. The rule behind the calls is not given here.

The test system of data set [1] is Mus musculus. Kind of data set: Antiinflammatory activity against LPS-induced hippocampal neuroinflammatory Kunming mouse model assessed as reduction in iba-1 level in hippocampus at 50 mg/kg, ip administered bid for 6 days by DAPI staining based microscopic method. It counts as functional, organism-based. The following applies: time 6.0 day.
Data set [2] has as its system BV-2. Description: Antiinflammatory activity against LPS-induced mouse BV-2 cells assessed as increase in IL-10 production at 40 uM after 24 hrs by ELISA. It counts as functional, cell-based. In short, it runs like this: (§1)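 BV2 cells at 5×10^5 cells/mL stimulated with LPS 1 μg/mL; compound at 10, 20 or 40 μM final for 24 h, DMSO in blanks. Supernatant TNF-α and IL-10 measured by sandwich ELISA and PGE2 by competitive ELISA, OD at 450 nm; at least three independent experiments.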

Data set [3] in a line: Toxicity in LPS-induced hippocampal neuroinflammatory Kunming mouse model assessed as behavioral changes at 50 mg/kg, ip administered bid for 6 days […]. It is filed as organism-based. The following applies: in vivo, 144 h, time 6 day. In short, it runs like this: (§2)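 Male Kunming mice (8 weeks, 20–25 g, n = 10/group) were anaesthetised with i.p. chloral hydrate, then given LPS (3 μL of 10 mg/mL) into the lateral ventricle at 0.5 μL/min; sham mice received 3 μL saline. Compound was then given i.p. at 50 mg/kg in saline with 1% methyl cellulose for six consecutive days. Behaviour and deaths were recorded, and hippocampal slices were Nissl-stained.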

Data set [4] relates to Mus musculus. Description: Antiinflammatory activity against LPS-induced hippocampal neuroinflammatory Kunming mouse model assessed as reduction in iba-1 level in hippocampus at 50 mg/kg, ip administered bid for 6 days by Western blot analysis. It is filed as functional, organism-based. Conditions: time 6.0 day.
Data set [5] in a line: Toxicity in LPS-induced hippocampal neuroinflammatory Kunming mouse model assessed as death at 50 mg/kg, ip administered bid for 6 days […]. It counts as organism-based. The following applies: in vivo, 144 h, time 6 day. In short, it runs like this: as §2
Data set [6] deals with BV-2. Description: Antiinflammatory activity against LPS-induced mouse BV-2 cells assessed as decrease in COX2 protein expression at 40 uM after 24 hrs by Western blot analysis. It counts as functional, cell-based. In short, it runs like this:
(§3)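 BV2 cells in DMEM with 10% FBS; LPS 1 μg/mL plus compound at 10, 20 or 40 μM final for 24 h. Lysates in RIPA with 1 mM PMSF; 30 μg protein on 8% SDS-PAGE and blotted for iNOS and COX-2, GAPDH as reference; ECL detection and densitometry; at least three independent experiments.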

Data set [7] concerns Mus musculus. Kind of data set: Antiinflammatory activity against LPS-induced hippocampal neuroinflammatory Kunming mouse model assessed as increase in integral neurons at 50 mg/kg, ip administered bid for 6 days by Nissl staining based microscopic method. It is filed as functional, organism-based. The following applies: time 6.0 day.
Data set [8] deals with C6. Description: Antiinflammatory activity against LPS-induced rat C6 cells assessed as decrease in INOS protein expression at 40 uM after 24 hrs by Western blot analysis relative to control. Set-up: scale not given: the % may be the effect or the level left. It is filed as functional. In short, it runs like this:
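C6 cells; LPS 10 μg/mL plus compound at 10, 20 or 40 μM for 24 h. Lysates with RIPA/PMSF, 30 μg protein on 8% SDS-PAGE, iNOS immunoblot and densitometry; at least three independent experiments.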

For data set [9], the system named is BV-2. Description: Antiinflammatory activity against LPS-induced mouse BV-2 cells assessed as decrease in COX2 protein expression after 24 hrs by Western blot analysis. It is filed as functional, cell-based. Conditions: BV-2, 24 h. In short, it runs like this:
as §3

Data set [10] deals with BV-2. Description: Inhibition of LPS-induced TNFalpha production in mouse BV-2 cells after 24 hrs by ELISA. It counts as functional, cell-based. The following applies: dose 10-40 µM. In short, it runs like this:
as §1

In data set [11] the target is Prostaglandin G/H synthase 2 (Homo sapiens) (UniProt P35354). Kind of data set: Inhibition of human COX2 assessed as reduction in PGF2alpha formation using arachidonic acid as substrate incubated for 10 mins by ELISA.
Chain of Prostaglandin G/H synthase 2 (Homo sapiens) (P35354 whole entry, looked up): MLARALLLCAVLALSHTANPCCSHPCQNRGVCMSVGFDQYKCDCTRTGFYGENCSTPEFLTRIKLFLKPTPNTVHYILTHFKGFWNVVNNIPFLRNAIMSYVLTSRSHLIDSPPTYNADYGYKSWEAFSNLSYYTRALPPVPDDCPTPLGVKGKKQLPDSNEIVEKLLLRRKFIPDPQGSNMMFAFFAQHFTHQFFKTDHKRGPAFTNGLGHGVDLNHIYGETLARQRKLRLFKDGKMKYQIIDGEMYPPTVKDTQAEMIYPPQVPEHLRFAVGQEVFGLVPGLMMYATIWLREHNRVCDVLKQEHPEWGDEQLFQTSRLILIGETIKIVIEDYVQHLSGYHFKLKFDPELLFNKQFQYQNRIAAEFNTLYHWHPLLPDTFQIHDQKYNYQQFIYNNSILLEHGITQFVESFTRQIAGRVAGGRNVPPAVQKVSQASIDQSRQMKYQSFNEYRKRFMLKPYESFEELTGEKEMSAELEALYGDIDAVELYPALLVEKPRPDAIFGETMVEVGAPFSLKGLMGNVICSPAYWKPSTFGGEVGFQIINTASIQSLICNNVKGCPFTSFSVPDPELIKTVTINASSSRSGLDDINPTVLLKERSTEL
Data set [12] is described as follows: Toxicity in Kunming mouse assessed as changes in stomach at 1000 mg/kg, po after 14 days. It counts as organism-based. Conditions: in vivo, 336 h, time 14 day. In short, it runs like this: (§4)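 Mice, five male and five female, given a single oral dose of 1000 mg/kg and observed for behaviour for 14 days. Heart, liver, kidney and stomach then examined grossly and after H&E staining, compared with vehicle controls.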

Data set [13] relates to C6. Description: Cytotoxicity against rat C6 cells assessed as reduction in cell viability after 24 hrs by MTT assay. It is filed as cell-based. The following applies: C6, 24 h. In short, it runs like this:
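C6 or BV2 cells seeded at 1–5×10^5 per well; after 12 h exposed to 0, 6.25, 12.5, 25, 50 or 100 μM (final, DMSO <0.4%) for 24 h. MTT added for 4 h, dissolved in DMSO, read at 570 nm. IC50 as mean of three independent experiments run in triplicate.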

In data set [14] the test system is BV-2. Kind of data set: Antiinflammatory activity against LPS-induced mouse BV-2 cells assessed as decrease in INOS protein expression at 40 uM after 24 hrs by Western blot analysis relative to control. It is filed as functional. Set-up: scale not given: the % may be the effect or the level left. In short, it runs like this:
as §3

Data set [15] can be described thus: Toxicity in Kunming mouse assessed as changes in heart at 1000 mg/kg, po after 14 days. It is filed as organism-based. The following applies: in vivo, 336 h, time 14 day. In short, it runs like this:
as §4

Data set [16] concerns BV-2. Kind of data set: Antiinflammatory activity against LPS-induced mouse BV-2 cells assessed as decrease in ROS production at 10 to 40 uM after 6 hrs by DCFH-DA fluorescence probe based flow cytometric analysis. It is filed as functional, cell-based. Conditions: dose 10-40 µM. In short, it runs like this: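 BV2 cells with LPS 1 μg/mL and compound at 10, 20 or 40 μM for 6 h, then DCFH-DA 20 μM final for 30 min at 37 °C. Washed in cold PBS and read by flow cytometry, excitation 485 nm and emission 530 nm.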

Data set [17] can be described thus: Toxicity in Kunming mouse assessed as changes in kidney at 1000 mg/kg, po after 14 days. The following applies: in vivo, 336 h, time 14 day. It is filed as organism-based. In short, it runs like this:
as §4

Turning to `Cc1ccc(C(=O)NCCc2c[nH]c3ccccc23)c(O)c1`, the outcome in data set [1], in data set [2], in data set [4], in data set [7] and in [16] was Active. The Activity result was “Non-Toxic” in data set [3]; “Non-Toxic” in data set [5]; 29% in data set [8]; “Non-Toxic” in data set [12]; 100% in data set [14]; “Non-Toxic” in [15]. Further, the Activity result in data set [17] is on record as “Non-Toxic”. Further, in data set [6], the result was inactive. The IC50 in data set [9] was over 40 µM; in data set [11], 4160 nM; in data set [13], over 100 µM. Moreover, the inhibition entry in data set [10] was “Dose-dependent effect”.
For the compound `O=C(NCCc1c[nH]c2ccc(O)cc12)c1ccccc1Nc1ccccc1`, the result in data set [2], in data set [6], in data set [7] and in [16] was Active. Moreover, the Activity entry in [3] is reported as “Non-Toxic”; in [5], “Non-Toxic”; in [8] it was 95%; in data set [12] it was “Non-Toxic”; in [15], “Non-Toxic”; in [17] it was “Non-Toxic”. Also, the IC50 was 500 nM in data set [11] and over 100 µM in data set [13]. In addition, the result in [14] was inactive.
